Bioassay records from PubChem BioAssay.
Rows were chosen to be rich in hits. Some 3% of all compounds tested hit in one or more screens of this group.
TRPC6 inh: mouse TRPC6 channel inhibitors, primary screen, cell-based, HEK293, membrane potential dye | Short transient receptor potential channel 6 (Mus musculus), Q61143 | ACh-evoked depolarization; hits give low values | B-score at 10 µM | 310,000 compounds, 1.1% hits;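 active = B-score under library mean minus 3 SD, initial fluorescence not abnormally high, positive integrated signal ratio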;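 also: B-score derived from integrated fluorescence ratio over the kinetic read; more negative B-score means stronger inhibition of depolarization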
TRPC6 act: mouse TRPC6 channel activators, primary screen, cell-based, HEK293, membrane potential dye. AID 2550, 2010. HEK293-TRPC6 membrane potential dye fluorescence; hits give high values. B-score at 10 µM. Short transient receptor potential channel 6 (Mus musculus), Q61143. 310,000 compounds, 0.13% hits;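 active = B-score of the integrated fluorescence ratio above library mean plus 3 SD, and starting fluorescence ratio within library mean plus 5 SD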;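 also: higher score means more depolarization so channel activation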
TRPC4 PAM: positive allosteric modulators of TRPC4, primary screen, cell-based, mouse TRPC4beta, HEK293 mu-opioid, Fluo-4 calcium; Short transient receptor potential channel 4 (Mus musculus), Q9QUQ5; DAMGO EC20, Fluo-4 Ca2+ flux; hits give high values; B-score at 10 µM; 310,000 compounds, 0.42% hits; AID 2227, 2009;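 active = B-score of calcium response area above 5 SD of library B-scores, with initial fluorescence ratio within 5 SD of library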;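 also: B-score of integrated fluorescence ratio over time as area under calcium response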
TRPC4 agonist: activators of mouse TRPC4 channel, primary screen, Fluo4 calcium, HEK293 TRPC4beta/mu-opioid cells. B-score at 10 µM. Short transient receptor potential channel 4 (Mus musculus), Q9QUQ5. Fluo4 calcium fluorescence; hits give high values. 310,000 compounds, 0.49% hits;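 active = B-score above 5 SD of library B-scores, and initial fluorescence ratio not above library mean plus 5 SD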;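 also: positive B-score marks a calcium rise read as TRPC4 activation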
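system = HEK293 cells stably co-expressing mouse TRPC4beta and mu-opioid receptor | schedule = Fluo4 dye loading 45 min at room temperature, 110 s recording | measure = B-scored integrated calcium fluorescence ratio | signal = Fluo4 calcium-sensitive dye fluorescence, kinetic, 1 Hz baseline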
TRPC4 block: inhibitors of mouse TRPC4 channel, primary screen, Fluo4 calcium, HEK293 TRPC4beta/mu-opioid cells; Short transient receptor potential channel 4 (Mus musculus), Q9QUQ5; DAMGO-evoked Fluo4 calcium flux; hits give low values; B-score at 10 µM; 300,000 compounds, 0.39% hits;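 active = B-score over 3 SD under the library average, no early fluorescence shift, positive overall ratio signal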
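material = TRPC4beta/mu-opioid receptor HEK293 cell line | probe or stimulus = sequential submaximal and maximal DAMGO stimulation | compound dosing = one concentration per compound | measured by = Fluo4 Ca2+ flux fluorescence | evaluation = integrated fluorescence ratio relative to baseline, converted to per-well B score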
Kir21 block: inhibitors of mouse Kir2.1 inward-rectifier potassium channel; AID 1672, 2009; HEK293-Kir2.1, FluxOR thallium flux fluorescence; hits give low values; 310,000 compounds, 0.85% hits; B-score at 10 µM; Inward rectifier potassium channel 2 (Mus musculus), P35561;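 active = fluorescence ratio B-score at or below minus 3 SD of library scores, with starting-brightness B-score within 2 SD, cut at about -4.2 in these data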;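 also: channel flux triggered by added potassium and thallium sulfate stimulus; B-score of peak minus minimum fluorescence over baseline after thallium stimulus; more negative B-score means stronger Kir2.1 block with less thallium influx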
Target sequence (P35561 whole entry, looked up): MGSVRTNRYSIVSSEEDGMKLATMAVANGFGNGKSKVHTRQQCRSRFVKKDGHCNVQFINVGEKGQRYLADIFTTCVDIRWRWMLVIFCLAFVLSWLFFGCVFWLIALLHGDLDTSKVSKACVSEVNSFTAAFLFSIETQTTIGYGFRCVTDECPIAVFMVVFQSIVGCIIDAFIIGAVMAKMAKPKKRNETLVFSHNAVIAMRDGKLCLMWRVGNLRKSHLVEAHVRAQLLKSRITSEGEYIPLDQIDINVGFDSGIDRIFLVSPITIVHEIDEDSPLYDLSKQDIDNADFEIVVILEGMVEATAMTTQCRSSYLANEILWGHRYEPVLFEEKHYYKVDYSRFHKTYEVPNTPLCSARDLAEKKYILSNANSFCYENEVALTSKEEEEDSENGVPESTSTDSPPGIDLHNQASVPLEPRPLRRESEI
Starred values were filed as active, the others as inactive; i = inactive.

SMILES	TRPC6 inh	TRPC6 act	TRPC4 PAM	TRPC4 agonist	TRPC4 block	Kir21 block
Cc1cc(C)c(C)c(S(=O)(=O)NCC(=O)O)c1C	i	i	i	i	i	1
CC1(C)CC(=O)C(C=NCCc2ccccn2)=C(O)C1	i	i	i	50*	i	-0.85
CCCCOc1ccc(N(CC(=O)NCc2ccccc2)C(=O)c2csnn2)cc1	i	i	i	i	i	2.2
Cc1ccc(-c2nnc(Cc3ccc([N+](=O)[O-])cc3)o2)cc1	i	i	i	i	i	-0.46
O=C(/C=C/Nc1ccc(Oc2ccccc2)cc1)c1ccco1	i	i	i	i	i	0.13
O=C(NCCCN1CCCC1)c1ccc2c(c1)N(Cc1ccc(F)cc1)C(=O)c1ccccc1S2=O (stereo not drawn)	i	i	i	i	i	-0.03
Cc1nn(C(C)C)c(C)c1CN1CCCC(C(=O)c2cccc(OC(C)C)c2)C1 (stereo not drawn)	-8.2*	i	i	i	i	-1.3
Cc1ccc(C)c(N2C(=O)c3ccc(C(=O)OCC(=O)c4c(N)n(C)c(=O)n(C)c4=O)cc3C2=O)c1	i	i	11*	i	i	2
CCOc1ccccc1CNCc1ccc(C(=O)O)cc1	i	i	i	i	i	-1.5
CCc1ccc(S(=O)(=O)/N=C2\C=C(Nc3cccc(C(=O)O)c3)C(=O)c3ccccc32)cc1	i	i	i	i	-8*	0.15
OCCNCc1c(OCc2ccc(Cl)cc2)ccc2ccccc12	i	i	i	i	i	-6.8*
Cc1ccc(S(=O)(=O)N2CCN(C(=O)COC(=O)CNC(=O)c3ccc(Cl)cc3Cl)CC2)cc1	i	i	i	i	i	0.8
C/C(=N\N1CCN(c2ccccc2)CC1)c1ccc(O)cc1	i	i	i	i	i	1.3
O=S(=O)(c1ccc(Cl)c(NC(=S)N/N=C/c2c(F)cccc2F)c1)N1CCOCC1	i	i	i	i	i	-3.9
O=C1C(Cl)=C(Nc2cccc(O)c2)C(=O)N1Cc1ccccc1	i	i	74*	i	i	-0.41
Cc1cccc(C(=O)NC(=S)NNC(=O)c2cccs2)c1	i	i	i	236*	i	0.03
COc1ccc(Br)cc1CN1CCCC(C(=O)N2CCCCC2)C1 (stereo not drawn)	i	i	i	i	i	-0.13
Clc1ccc(OCCN2CCCCC2)cc1Cl	i	i	26*	i	i	-1.2
CCOC(=O)C1CCN(Cc2cccc(OCc3ccccc3)c2)CC1	i	i	i	i	i	-7.9*
Cc1cccc(C)c1N=Cc1c(C(F)(F)F)[nH][nH]c1=O	i	i	i	i	i	-1.6
CN(C)C(CNc1ncnc2sccc12)c1ccccc1 (stereo not drawn)	i	i	i	75*	i	1.5
COc1ccc2oc(C(=O)NCCc3ccccc3)c(C)c2c1	i	i	i	i	i	1.1
CN(C)c1ccc(/C=C/c2cccc[n+]2[O-])cc1	i	i	i	i	i	-2
CCOC(=O)c1cccc(-n2c(C)cc(C=O)c2C)c1	i	i	i	i	i	-0.12
CN(C)S(=O)(=O)N1CCN(c2ccc([N+](=O)[O-])c(NC3CC3)c2)CC1	i	i	10*	i	i	1.1
